Experimental data as given in ChEMBL document CHEMBL1124992, “(Pyrimidinyloxy)acetic acids and pyrimidineacetic acids as a novel class of aldose reductase inhibitors” (J Med Chem, 1990).

Assays:
[1] = tested on: Rattus norvegicus; test: In vivo inhibition of polyol accumulation in galactosemic rat diaphragm at dose 135 mg/kg administered perorally; type: functional; settings: route oral
How it was run: (§1)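 Rats received a diet of 20% galactose for 4 days, with compound mixed into the diet. Galactitol was measured in trichloroacetic acid extracts of lens, sciatic nerve and diaphragm by a modified Kraml–Cosyns method. Values are % reduction versus galactosemic controls, compared by Dunnett's multiple comparison.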

[2] = molecular target: Aldo-keto reductase family 1 member B1 (Bos taurus) (UniProt P16116); test: In vitro inhibition of aldose reductase from the partially purified bovine lens at 10e-5 M concentration
How it was run: (§2)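 Bovine lens aldose reductase, partially purified, assayed spectrophotometrically following Hayman and Kinoshita. Each compound was tested at three concentrations, routinely in duplicate.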

[3] = molecular target: Aldo-keto reductase family 1 member B1 (Bos taurus) (UniProt P16116); test: In vitro inhibition of aldose reductase from the partially purified bovine lens at 10e-7 M concentration; how it was run: as §2
[4] = molecular target: Aldo-keto reductase family 1 member B1 (Bos taurus) (UniProt P16116); test: In vitro inhibition of aldose reductase from the partially purified bovine lens at 10e-6 M concentration; how it was run: as §2
[5] = tested on: Rattus norvegicus; test: In vivo inhibition of polyol accumulation in galactosemic rat diaphragm at dose 102 mg/kg administered perorally; type: functional; settings: route oral; how it was run: as §1
[6] = tested on: Rattus norvegicus; test: In vivo inhibition of polyol accumulation in galactosemic rat nerve at dose 99 mg/kg administered perorally; type: functional; settings: route oral; how it was run: as §1
[7] = tested on: Rattus norvegicus; test: In vivo inhibition of polyol accumulation in galactosemic rat diaphragm at dose 99 mg/kg administered perorally; type: functional; settings: route oral; how it was run: as §1
[8] = tested on: Rattus norvegicus; test: In vivo inhibition of polyol accumulation in galactosemic rat nerve at dose 151 mg/kg administered perorally; type: functional; settings: route oral; how it was run: as §1
[9] = tested on: Rattus norvegicus; test: In vivo inhibition of polyol accumulation in galactosemic rat nerve at dose 112 mg/kg administered perorally; type: functional; settings: route oral; how it was run: as §1
[10] = tested on: Rattus norvegicus; test: In vivo inhibition of polyol accumulation in galactosemic rat diaphragm at dose 112 mg/kg administered perorally; type: functional; settings: route oral; how it was run: as §1
[11] = tested on: Rattus norvegicus; test: In vivo inhibition of polyol accumulation in galactosemic rat lens at dose 93 mg/kg administered perorally; type: functional, Lens of camera-type eye; settings: route oral; how it was run: as §1
[12] = tested on: Rattus norvegicus; test: In vivo inhibition of polyol accumulation in galactosemic rat nerve at dose 93 mg/kg administered perorally; type: functional; settings: route oral; how it was run: as §1
[13] = tested on: Rattus norvegicus; test: In vivo inhibition of polyol accumulation in galactosemic rat diaphragm at dose 90 mg/kg administered perorally; type: functional; settings: route oral; how it was run: as §1
[14] = tested on: Rattus norvegicus; test: In vivo inhibition of polyol accumulation in galactosemic rat nerve at dose 90 mg/kg administered perorally; type: functional; settings: route oral; how it was run: as §1
[15] = tested on: Rattus norvegicus; test: In vivo inhibition of polyol accumulation in galactosemic rat nerve at dose 83 mg/kg administered perorally; type: functional; settings: route oral; how it was run: as §1
[16] = tested on: Rattus norvegicus; test: In vivo inhibition of polyol accumulation in galactosemic rat diaphragm at dose 83 mg/kg administered perorally; type: functional; settings: route oral; how it was run: as §1
[17] = tested on: Rattus norvegicus; test: In vivo inhibition of polyol accumulation in galactosemic rat nerve at dose 105 mg/kg administered perorally; type: functional; settings: route oral; how it was run: as §1
[18] = tested on: Rattus norvegicus; test: In vivo inhibition of polyol accumulation in galactosemic rat diaphragm at dose 105 mg/kg administered perorally; type: functional; settings: route oral; how it was run: as §1
[19] = tested on: Rattus norvegicus; test: In vivo inhibition of polyol accumulation in galactosemic rat nerve at dose 78 mg/kg administered perorally; type: functional; settings: route oral; how it was run: as §1
[20] = tested on: Rattus norvegicus; test: In vivo inhibition of polyol accumulation in galactosemic rat nerve at dose 82 mg/kg administered perorally; type: functional; settings: route oral; how it was run: as §1
[21] = tested on: Rattus norvegicus; test: In vivo inhibition of polyol accumulation in galactosemic rat diaphragm at dose 82 mg/kg administered perorally; type: functional; settings: route oral; how it was run: as §1
[22] = tested on: Rattus norvegicus; test: In vivo inhibition of polyol accumulation in galactosemic rats diaphragm; type: functional; settings: read-out: ID50 (the source's name)
[23] = tested on: Rattus norvegicus; test: In vivo inhibition of polyol accumulation in galactosemic rat diaphragm at dose 6 mg/kg administered perorally; type: functional; settings: route oral; how it was run: as §1
[24] = tested on: Rattus norvegicus; test: In vivo inhibition of polyol accumulation in galactosemic rats nerve; type: functional; settings: read-out: ID50 (the source's name)
[25] = tested on: Rattus norvegicus; test: In vivo inhibition of polyol accumulation in galactosemic rats lens; type: functional; settings: Lens of camera-type eye, read-out: ID50 (the source's name)
[26] = tested on: Rattus norvegicus; test: In vivo inhibition of polyol accumulation in galactosemic rat nerve at dose 6 mg/kg administered perorally; type: functional; settings: route oral; how it was run: as §1
[27] = tested on: Rattus norvegicus; test: In vivo inhibition of polyol accumulation in galactosemic rat nerve at dose 97 mg/kg administered perorally; type: functional; settings: route oral; how it was run: as §1
[28] = tested on: Rattus norvegicus; test: In vivo inhibition of polyol accumulation in galactosemic rat diaphragm at dose 97 mg/kg administered perorally; type: functional; settings: route oral; how it was run: as §1
[29] = tested on: Rattus norvegicus; test: In vivo inhibition of polyol accumulation in galactosemic rat diaphragm at dose 96 mg/kg administered perorally; type: functional; settings: route oral; how it was run: as §1

inhibition [2]	inhibition [3]	inhibition [4]	SMILES	also measured
95%	95%	95%	CC(C)(C)c1nc(OCC(=O)O)c(C#N)c(SCc2ccc(Br)cc2)n1	Reduction [1]: 58%
93%	46%	85%	Cc1nc(-c2cccc3ccccc23)nc(OCC(=O)O)c1C#N	
96%	94%	96%	CSc1nc(C(C)C)n(CC(=O)O)c(=O)c1C#N	
3%		0%	CSc1nc(C2CCCCC2)n(CC(=O)O)c(=O)c1S(=O)(=O)c1ccccc1	
84%	29%	68%	N#Cc1c(-c2ccccc2)nc(-c2cccc3ccccc23)n(CC(=O)O)c1=O	
96%	94%	98%	CC(C)c1nc(SCc2ccccc2)c(C#N)c(=O)n1CC(=O)O	Reduction [5]: 38%
79%	53%	76%	N#Cc1c(OCC(=O)O)nc(-c2cccc3ccccc23)nc1-c1ccccc1	
5%		1%	COC(=O)c1c(SC)nc(C2CCCCC2)n(CC(=O)O)c1=O	
93%	72%	91%	Cc1nc(NCC2CCCCC2)c(C#N)c(=O)n1CC(=O)O	
98%	93%	93%	CC(C)(C)c1nc(OCC(=O)O)c(C#N)c(SCc2ccc(Br)cc2F)n1	Reduction [6]: 28%; Reduction [7]: 47%
93%	46%	85%	N#Cc1c(Cc2cccc3ccccc23)nc(-c2cccc3c(Br)cccc23)n(CC(=O)O)c1=O	Reduction [8]: 30%
81%	10%	42%	CSc1nc(C(C)(C)C)nc(OCC(=O)O)c1C(N)=O	
92%	79%	88%	Cc1nc(-c2ccccc2)nc(OCC(=O)O)c1C#N	
92%	64%	89%	Cc1nc(N2CCN(Cc3ccccc3)CC2)c(C#N)c(=O)n1CC(=O)O	
			CCCCCCSc1nc(C(C)(C)C)nc(OCC(=O)O)c1C#N	Reduction [9]: 43%; Reduction [10]: 60%
96%	92%		N#Cc1c(SCc2ccc(Br)cc2F)nc(C2CCCCC2)n(CC(=O)O)c1=O	Reduction [11]: 15%; Reduction [12]: 50%
90%	55%	84%	CSc1nc(C)nc(OCC(=O)O)c1C#N	

inhibition [2]	inhibition [3]	inhibition [4]	SMILES	also measured
96%	76%	90%	Cc1nc(NCc2ccccc2)c(C#N)c(=O)n1CC(=O)O	
98%	89%		CSc1nc(C2CCCCC2)n(CC(=O)O)c(=O)c1C#N	Reduction [13]: 42%; Reduction [14]: 47%
89%	82%	88%	CSc1nc(C(C)(C)C)nc(OCC(=O)O)c1C#N	Reduction [15]: 35%; Reduction [16]: 32%
97%	88%	96%	CC(C)(C)c1nc(OCC(=O)O)c(C#N)c(SCC2CCCCC2)n1	Reduction [17]: 70%; Reduction [18]: 60%
88%	30%	90%	Cc1nc(NCc2cccnc2)c(C#N)c(=O)n1CC(=O)O	
96%	91%	97%	CC(C)Sc1nc(C(C)C)n(CC(=O)O)c(=O)c1C#N	
98%	88%	97%	CSc1nc(C(C)C)nc(OCC(=O)O)c1C#N	Reduction [19]: 37%
86%	74%	84%	CSc1nc(C)n(CC(=O)O)c(=O)c1C#N	
95%	85%	96%	CSc1nc(CC(C)(C)C)nc(OCC(=O)O)c1C#N	
82%	22%	71%	N#Cc1c(-c2ccccc2)nc(-c2cccc3c(Br)cccc23)n(CC(=O)O)c1=O	
92%	89%	91%	CC(C)Sc1nc(C(C)(C)C)nc(OCC(=O)O)c1C#N	Reduction [20]: 37%; Reduction [21]: 19%
13%		2%	COC(=O)c1c(OCC(=O)O)nc(C(C)(C)C)nc1SC	
			COc1ccc2c(C(=S)N(C)CC(=O)O)cccc2c1C(F)(F)F [TOLRESTAT]	ED50 [22]: 1.5 mg/kg; Reduction [23]: 90%; ED50 [24]: 8 mg/kg; ED50 [25]: 178 mg/kg; Reduction [26]: 53%
53%		18%	Cc1nc(NCc2cccnc2)cc(=O)n1CC(=O)O	
86%	82%	85%	CC(C)(C)c1nc(OCC(=O)O)c(C#N)c(SCc2ccccc2)n1	Reduction [27]: 46%; Reduction [28]: 67%
90%	81%	88%	Cc1nc(N2CCC(Cc3ccccc3)CC2)c(C#N)c(=O)n1CC(=O)O	
92%	75%	87%	CSc1nc(-c2ccccc2)nc(OCC(=O)O)c1C#N	Reduction [29]: 55%
